Activity calls are given as the source filed them. No cut-off for these calls is given here.
Assays:
T-cell line [1] = experiment: Immunosuppressive activity in human T cells assessed as reduction in anti-CD3/anti-CD28 antibody-induced cell proliferation incubated for 72 hrs by CFSE based flow cytometry; assay type: functional
How it was run: (§1)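 Cells (10^6 cells/mL) labelled with 2.5 μM CFSE at 37 °C for 10 min. T cells from healthy donors (95% purity) were activated with plate-bound anti-CD3 (2 μg/mL) plus soluble anti-CD28 (1 μg/mL). Alternatively, PBMCs were mixed with equal numbers of 3000-rad-irradiated allogeneic PBMCs. Cells were cultured with or without drug for 72 h in RPMI 1640 with 10% FBS, and CFSE dilution was read by flow cytometry. Unstimulated cells served as 0% and stimulated untreated cells as 100%. IC50 was calculated from these.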

T-cell line [2] = experiment: Induction of cell cycle arrest in anti-CD3/anti-CD28 antibody-stimulated human T cells assessed as accumulation at S phase at 0.1 uM incubated for 72 hrs by flow cytometry (reference value: 18.1%); assay type: functional
T-cell line [3] = experiment: Inhibition of IL17 production in anti-CD3/anti-CD28 antibody-stimulated human T cells at 0.2 to 5 uM incubated for 48 hrs by ELISA; assay type: functional, cell-based
How it was run: (§2)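 Human T cells (10^6 cells/mL) treated with 0.2, 1 or 5 μM drug, LY-294002 (50 μM) or vehicle and activated with anti-CD3 (2 μg/mL) plus soluble anti-CD28 (1 μg/mL) for 48 h. Supernatant IL-6 and IL-17 were quantified by ELISA against recombinant cytokine standard curves. Mean ± SEM, n = 5 per group, three independent experiments.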

T-cell line [4] = experiment: Induction of cell cycle arrest in anti-CD3/anti-CD28 antibody-stimulated human T cells assessed as accumulation at G0/G1 phase at 0.2 uM incubated for 72 hrs by flow cytometry (reference value: 66.6%); assay type: functional
T-cell line [5] = experiment: Immunosuppressive activity in human T cells assessed as reduction in alloantigen stimulation-induced cell proliferation incubated for 72 hrs by CFSE based flow cytometry; assay type: functional; how it was run: as §1
T-cell line [6] = experiment: Cytotoxicity in human T cells assessed as reduction in cell viability at 20 to 320 uM incubated for 72 hrs by CCK8 assay; assay type: cell-based
How it was run: (§3)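 Naive human T cells or PBMCs (10^6 cells/mL) exposed to 20, 40, 80, 160 or 320 μM or vehicle for 72 h. Viability read by CCK-8 as OD450, with untreated cells set to 100%. Mean ± SEM, n = 5 per group, three independent experiments.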

T-cell line [7] = experiment: Effect on anti-CD3/anti-CD28 antibody-induced cell activation in human T cells assessed as effect on CD25 expression at 5 uM incubated for 24 hrs by flow cytometry (reference value: 69.1%); assay type: functional
T-cell line [8] = experiment: Induction of cell cycle arrest in anti-CD3/anti-CD28 antibody-stimulated human T cells assessed as accumulation at S phase at 1 uM incubated for 72 hrs by flow cytometry (reference value: 18.1%); assay type: functional
T-cell line [9] = experiment: Effect on anti-CD3/anti-CD28 antibody-induced cell activation in human T cells assessed as effect on CD69 expression at 5 uM incubated for 24 hrs by flow cytometry (reference value: 41.2%); assay type: functional
T-cell line [10] = experiment: Effect on anti-CD3/anti-CD28 antibody-induced cell activation in human T cells assessed as effect on CD25 expression at 0.2 to 5 uM incubated for 24 hrs by flow cytometry; assay type: functional, cell-based
T-cell line [11] = experiment: Induction of cell cycle arrest in anti-CD3/anti-CD28 antibody-stimulated human T cells assessed as accumulation at G2/M phase at 0.2 uM incubated for 72 hrs by flow cytometry (reference value: 15.3%); assay type: functional
T-cell line [12] = experiment: Inhibition of IL6 production in anti-CD3/anti-CD28 antibody-stimulated human T cells at 0.2 to 5 uM incubated for 48 hrs by ELISA; assay type: functional, cell-based; how it was run: as §2
T-cell line [13] = experiment: Induction of cell cycle arrest in anti-CD3/anti-CD28 antibody-stimulated human T cells assessed as accumulation at G2/M phase at 1 uM incubated for 72 hrs by flow cytometry (reference value: 15.3%); assay type: functional
T-cell line [14] = experiment: Effect on anti-CD3/anti-CD28 antibody-induced cell activation in human T cells assessed as effect on CD69 expression at 0.2 uM incubated for 24 hrs by flow cytometry (reference value: 41.2%); assay type: functional
T-cell line [15] = experiment: Effect on anti-CD3/anti-CD28 antibody-induced cell activation in human T cells assessed as effect on CD69 expression at 1 uM incubated for 24 hrs by flow cytometry (reference value: 41.2%); assay type: functional
T-cell line [16] = experiment: Effect on anti-CD3/anti-CD28 antibody-induced cell activation in human T cells assessed as effect on CD69 expression at 0.2 to 5 uM incubated for 24 hrs by flow cytometry; assay type: functional, cell-based
T-cell line [17] = experiment: Induction of cell cycle arrest in anti-CD3/anti-CD28 antibody-stimulated human T cells assessed as accumulation at G0/G1 phase at 5 uM incubated for 72 hrs by flow cytometry (reference value: 66.6%); assay type: functional
T-cell line [18] = experiment: Effect on anti-CD3/anti-CD28 antibody-induced cell activation in human T cells assessed as effect on CD25 expression at 1 uM incubated for 24 hrs by flow cytometry (reference value: 69.1%); assay type: functional
T-cell line [19] = experiment: Induction of cell cycle arrest in anti-CD3/anti-CD28 antibody-stimulated human T cells assessed as accumulation at G0/G1 phase at 1 uM incubated for 72 hrs by flow cytometry (reference value: 66.6%); assay type: functional
PBMC = experiment: Cytotoxicity in human PBMC cells assessed as reduction in cell viability at 20 to 320 uM incubated for 72 hrs by CCK8 assay; assay type: cell-based; how it was run: as §3
T-cell line [20] = experiment: Effect on anti-CD3/anti-CD28 antibody-induced cell activation in human T cells assessed as effect on CD25 expression at 0.2 uM incubated for 24 hrs by flow cytometry (reference value: 69.1%); assay type: functional
T-cell line [21] = experiment: Induction of cell cycle arrest in anti-CD3/anti-CD28 antibody-stimulated human T cells assessed as accumulation at S phase at 5 uM incubated for 72 hrs by flow cytometry (reference value: 18.1%); assay type: functional
T-cell line [22] = experiment: Induction of cell cycle arrest in anti-CD3/anti-CD28 antibody-stimulated human T cells assessed as accumulation at G2/M phase at 5 uM incubated for 72 hrs by flow cytometry (reference value: 15.3%); assay type: functional
T-cell line [23] = experiment: Induction of cell cycle arrest in anti-CD3/anti-CD28 antibody-stimulated human T cells assessed as accumulation at S phase at 0.2 uM incubated for 72 hrs by flow cytometry (reference value: 18.1%); assay type: functional
T-cell line [24] = experiment: Effect on anti-CD3/anti-CD28 antibody-induced cell activation in human T cells assessed as effect on CD69 expression at 0.1 uM incubated for 24 hrs by flow cytometry (reference value: 41.2%); assay type: functional
T-cell line [25] = experiment: Effect on anti-CD3/anti-CD28 antibody-induced cell activation in human T cells assessed as effect on CD25 expression at 0.1 uM incubated for 24 hrs by flow cytometry (reference value: 69.1%); assay type: functional

`O=C1[C@H]2CN3CCC[C@]45CC[C@@]6(Nc7ccccc7[C@@]26[C@@H]34)[C@@]1(O)C5` gave an IC50 (T-cell line [1]) of 25.4 µM.

With `COC(=O)N1c2c(OC)cccc2[C@@]23[C@H]4CN5CCC[C@@](CC[C@]12C(=O)O)(CC4=O)[C@H]53` the IC50 (T-cell line [1]) was 27.8 µM.

With `C[N+]12CCC[C@]34CC[C@@]5(Nc6ccccc6[C@]5(CC1)[C@H]32)[C@H](C(=O)[O-])C4` (some centres undefined) the IC50 (T-cell line [1]) was 21.6 µM.

`CC(=O)O[C@H]1C(=O)[C@@]2(C)[C@H]([C@H](OC(=O)c3ccccc3)[C@]3(O)C[C@H](OC(=O)[C@H](O)[C@@H](NC(=O)c4ccccc4)c4ccccc4)C(C)=C1C3(C)C)[C@]1(OC(C)=O)CO[C@@H]1C[C@@H]2O` [PACLITAXEL] gave an Activity (T-cell line [2]) of 16.9%.

In the case of `CC[C@]12CCCn3ccc(c31)-c1ccccc1NC(=O)CC2` [RHAZINILAM], the inhibition (T-cell line [3]) is reported as “Active”, the Activity (T-cell line [4]) is reported as 66.5% and the IC50 (T-cell line [5]) is reported as 1.1 µM. The Activity (T-cell line [6]) was “Non-Toxic”, the Activity (T-cell line [7]) was 69.3% and the Activity (T-cell line [8]) was 19.7%. For the same compound, the Activity (T-cell line [9]) was 41.6%, the Activity (T-cell line [10]) was “inactive” and the Activity (T-cell line [11]) was 16.7%. For the same compound, the inhibition (T-cell line [12]) was “Active”, the Activity (T-cell line [13]) was 22.9% and the Activity (T-cell line [14]) was 41.1%. The Activity (T-cell line [15]) was 42.4%, the Activity (T-cell line [16]) was “inactive” and the Activity (T-cell line [17]) was 42.1%. The Activity (T-cell line [18]) was 70.3%, the Activity (T-cell line [19]) was 57.4% and the Activity (PBMC) was “Non-Toxic”. It also gave an IC50 (T-cell line [1]) of 1 µM, an Activity (T-cell line [20]) of 68.8% and an Activity (T-cell line [21]) of 17.6%. The Activity (T-cell line [22]) was 40.3% and the Activity (T-cell line [23]) was 16.8%.

With `C=CC[C@@H]1/C=C(\C)C[C@H](C)C[C@H](OC)[C@H]2O[C@@](O)(C(=O)C(=O)N3CCCC[C@H]3C(=O)O[C@H](/C(C)=C/[C@@H]3CC[C@@H](O)[C@H](OC)C3)[C@H](C)[C@@H](O)CC1=O)[C@H](C)C[C@@H]2OC` [TACROLIMUS ANHYDROUS] the Activity (T-cell line [24]) was 13.1% and the Activity (T-cell line [25]) was 6.8%.
